Activity calls are given as the source filed them. The calls are words filed in the database; no cut-off is given here.
Legend:
[1] = target: T1, Tyrosine-protein phosphatase non-receptor type 11 (Mus musculus) (UniProt P35235); test: Inhibition of SHP2-dependent ERK1/2 activation in EGF-stimulated mouse NIH/3T3 cells assessed as phosphorylated ERK1/2 level at 10 uM treated for 3 hrs before EGF challenge measured after 5 to 15 mins of EGF stimulation by immunoblot analysis; assay type: cell-based; settings: NIH3T3
T1 sequence (whole entry): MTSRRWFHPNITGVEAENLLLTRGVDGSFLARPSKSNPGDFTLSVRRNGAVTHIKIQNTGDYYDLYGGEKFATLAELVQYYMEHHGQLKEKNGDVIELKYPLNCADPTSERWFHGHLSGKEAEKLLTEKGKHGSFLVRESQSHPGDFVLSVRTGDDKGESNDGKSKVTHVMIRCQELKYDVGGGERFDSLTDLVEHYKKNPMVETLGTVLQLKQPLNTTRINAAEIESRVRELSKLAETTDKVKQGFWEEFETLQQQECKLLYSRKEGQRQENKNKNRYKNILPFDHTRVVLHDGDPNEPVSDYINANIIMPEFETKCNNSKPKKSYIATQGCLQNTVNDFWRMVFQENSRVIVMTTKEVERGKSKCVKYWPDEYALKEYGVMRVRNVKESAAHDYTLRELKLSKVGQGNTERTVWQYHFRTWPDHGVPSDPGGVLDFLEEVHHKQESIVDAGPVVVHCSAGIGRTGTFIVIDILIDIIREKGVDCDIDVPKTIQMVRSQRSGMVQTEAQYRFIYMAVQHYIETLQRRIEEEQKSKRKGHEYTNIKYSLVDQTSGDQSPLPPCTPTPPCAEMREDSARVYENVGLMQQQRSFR

[2] = target: Receptor-type tyrosine-protein phosphatase F (Homo sapiens, UniProt P10586); test: Inhibition of LAR expressed in Escherichia coli assessed as inhibition of p-nitrophenyl phosphate hydrolysis at pH 7 by spectrophotometry
Receptor-type tyrosine-protein phosphatase F, sequence (P10586 whole entry): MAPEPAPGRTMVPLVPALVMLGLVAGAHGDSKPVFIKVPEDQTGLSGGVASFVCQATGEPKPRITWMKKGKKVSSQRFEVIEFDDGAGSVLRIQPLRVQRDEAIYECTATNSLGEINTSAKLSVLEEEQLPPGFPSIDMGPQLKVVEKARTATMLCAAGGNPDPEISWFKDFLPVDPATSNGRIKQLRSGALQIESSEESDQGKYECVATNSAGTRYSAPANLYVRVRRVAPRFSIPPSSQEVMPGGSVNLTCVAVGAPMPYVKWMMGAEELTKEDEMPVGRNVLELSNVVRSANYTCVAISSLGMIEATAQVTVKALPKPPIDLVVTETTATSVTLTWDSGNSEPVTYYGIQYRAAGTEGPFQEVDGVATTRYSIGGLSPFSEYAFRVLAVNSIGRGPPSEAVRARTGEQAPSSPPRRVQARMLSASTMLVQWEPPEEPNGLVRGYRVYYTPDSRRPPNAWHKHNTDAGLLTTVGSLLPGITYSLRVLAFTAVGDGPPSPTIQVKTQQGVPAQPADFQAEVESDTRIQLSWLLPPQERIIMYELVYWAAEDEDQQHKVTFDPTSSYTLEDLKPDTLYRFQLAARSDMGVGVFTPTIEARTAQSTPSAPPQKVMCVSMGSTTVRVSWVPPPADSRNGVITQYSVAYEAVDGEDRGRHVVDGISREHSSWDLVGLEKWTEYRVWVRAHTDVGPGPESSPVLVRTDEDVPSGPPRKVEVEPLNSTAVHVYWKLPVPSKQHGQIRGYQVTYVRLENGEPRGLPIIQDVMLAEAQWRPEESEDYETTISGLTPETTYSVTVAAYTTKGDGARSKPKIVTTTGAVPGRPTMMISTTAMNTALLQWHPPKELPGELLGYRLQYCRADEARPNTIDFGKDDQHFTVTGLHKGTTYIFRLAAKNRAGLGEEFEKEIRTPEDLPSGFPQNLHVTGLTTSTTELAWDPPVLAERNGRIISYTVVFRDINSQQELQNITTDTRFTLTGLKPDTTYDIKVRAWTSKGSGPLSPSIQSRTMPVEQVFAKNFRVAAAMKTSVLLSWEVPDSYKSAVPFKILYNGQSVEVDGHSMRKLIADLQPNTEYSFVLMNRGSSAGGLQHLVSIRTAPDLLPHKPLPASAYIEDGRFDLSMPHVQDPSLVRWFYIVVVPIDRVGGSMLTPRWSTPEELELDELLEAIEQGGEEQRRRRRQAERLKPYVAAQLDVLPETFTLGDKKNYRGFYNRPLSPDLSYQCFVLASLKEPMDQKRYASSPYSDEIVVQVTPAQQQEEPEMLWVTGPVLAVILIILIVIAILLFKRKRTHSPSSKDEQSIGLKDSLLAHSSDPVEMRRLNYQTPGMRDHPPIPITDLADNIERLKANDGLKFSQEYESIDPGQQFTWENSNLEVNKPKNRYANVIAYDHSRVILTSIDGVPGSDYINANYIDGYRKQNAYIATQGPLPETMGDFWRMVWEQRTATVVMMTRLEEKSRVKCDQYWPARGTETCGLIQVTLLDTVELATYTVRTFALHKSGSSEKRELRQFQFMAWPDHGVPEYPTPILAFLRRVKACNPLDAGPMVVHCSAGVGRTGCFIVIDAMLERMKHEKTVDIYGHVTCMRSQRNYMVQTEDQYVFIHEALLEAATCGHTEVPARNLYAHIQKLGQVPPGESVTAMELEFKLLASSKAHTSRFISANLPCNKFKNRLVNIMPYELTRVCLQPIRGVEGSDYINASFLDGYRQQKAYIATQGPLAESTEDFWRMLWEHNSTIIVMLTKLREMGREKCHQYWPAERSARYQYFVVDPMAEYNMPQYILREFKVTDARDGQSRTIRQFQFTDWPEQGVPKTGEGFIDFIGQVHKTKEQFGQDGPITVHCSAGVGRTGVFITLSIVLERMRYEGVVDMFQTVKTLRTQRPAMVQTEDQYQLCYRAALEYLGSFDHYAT

Mus musculus [3] = species on record: Mus musculus; test: Antiproliferative activity against GM-CSF-stimulated C57/BL6 mouse low density BM-MNC assessed as inhibition of hyperproliferation at 10 uM after 16 hrs by [3H]thymidine incorporation assay; settings: C57Bl/6
[4] = target: T2, Receptor-type tyrosine-protein phosphatase C (Homo sapiens, UniProt P08575); test: Inhibition of CD45 expressed in Escherichia coli assessed as inhibition of p-nitrophenyl phosphate hydrolysis at pH 7 by spectrophotometry
T2 sequence (P08575 whole entry): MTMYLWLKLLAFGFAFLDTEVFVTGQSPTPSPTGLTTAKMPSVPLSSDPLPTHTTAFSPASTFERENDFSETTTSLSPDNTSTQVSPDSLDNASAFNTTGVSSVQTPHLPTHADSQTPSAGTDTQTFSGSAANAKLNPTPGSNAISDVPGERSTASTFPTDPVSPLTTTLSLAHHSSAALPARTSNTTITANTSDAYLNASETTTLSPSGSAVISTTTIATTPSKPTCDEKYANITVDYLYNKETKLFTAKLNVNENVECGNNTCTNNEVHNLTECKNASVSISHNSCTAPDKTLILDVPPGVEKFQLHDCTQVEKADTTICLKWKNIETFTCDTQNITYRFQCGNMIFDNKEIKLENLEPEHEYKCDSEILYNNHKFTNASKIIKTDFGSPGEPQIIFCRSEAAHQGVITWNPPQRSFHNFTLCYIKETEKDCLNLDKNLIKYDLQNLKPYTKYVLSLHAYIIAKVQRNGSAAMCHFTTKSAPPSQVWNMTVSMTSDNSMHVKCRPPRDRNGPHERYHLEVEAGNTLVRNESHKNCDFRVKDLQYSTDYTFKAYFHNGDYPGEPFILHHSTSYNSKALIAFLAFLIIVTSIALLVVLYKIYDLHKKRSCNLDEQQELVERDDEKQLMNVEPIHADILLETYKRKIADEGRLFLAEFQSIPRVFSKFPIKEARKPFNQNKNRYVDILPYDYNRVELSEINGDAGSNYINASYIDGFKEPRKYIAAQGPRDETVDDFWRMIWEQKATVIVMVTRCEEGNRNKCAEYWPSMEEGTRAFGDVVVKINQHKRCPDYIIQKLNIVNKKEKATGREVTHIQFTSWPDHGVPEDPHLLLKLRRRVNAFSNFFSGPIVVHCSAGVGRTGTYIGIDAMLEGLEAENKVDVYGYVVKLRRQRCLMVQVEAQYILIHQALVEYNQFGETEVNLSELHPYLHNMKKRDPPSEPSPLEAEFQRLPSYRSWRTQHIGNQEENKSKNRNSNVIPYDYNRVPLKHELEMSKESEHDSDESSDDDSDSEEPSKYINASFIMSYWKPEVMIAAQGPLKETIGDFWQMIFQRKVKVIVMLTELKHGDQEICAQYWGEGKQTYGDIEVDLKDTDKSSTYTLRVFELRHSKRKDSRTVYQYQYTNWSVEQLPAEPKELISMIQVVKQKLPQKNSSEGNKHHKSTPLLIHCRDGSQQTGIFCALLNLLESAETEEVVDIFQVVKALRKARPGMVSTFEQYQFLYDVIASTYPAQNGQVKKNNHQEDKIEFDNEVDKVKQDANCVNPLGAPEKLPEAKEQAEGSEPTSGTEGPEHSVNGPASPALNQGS

Mus musculus [5] = species on record: Mus musculus; test: Antiproliferative activity against GM-CSF-stimulated C57/BL6 mouse low density BM-MNC expressing SHP2 D61Y mutant assessed as inhibition of hyperproliferation at 10 uM after 16 hrs by [3H]thymidine incorporation assay; assay type: functional; settings: C57Bl/6
How it was run: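 Marrow low-density mononuclear cells from C57Bl/6 mice (Ficoll), prestimulated 24 h with SCF, G-CSF, Tpo (100 ng/mL), retrovirally transduced 48 h with wild-type SHP2, D61Y or E76K, EGFP-sorted. Starved 4 h in 0.2% BSA; 5 × 10^4 cells cultured 16 h in GM-CSF 0-1 ng/mL ± 10 μM compound, then pulsed with 1.0 μCi [3H]thymidine for 6-8 h; counts per minute; n = 3.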

[6] = target: Tyrosine-protein phosphatase non-receptor type 13 (Homo sapiens, UniProt Q12923); test: Inhibition of FAP1 expressed in Escherichia coli assessed as inhibition of p-nitrophenyl phosphate hydrolysis at pH 7 by spectrophotometry
Tyrosine-protein phosphatase non-receptor type 13, sequence (Q12923 whole entry): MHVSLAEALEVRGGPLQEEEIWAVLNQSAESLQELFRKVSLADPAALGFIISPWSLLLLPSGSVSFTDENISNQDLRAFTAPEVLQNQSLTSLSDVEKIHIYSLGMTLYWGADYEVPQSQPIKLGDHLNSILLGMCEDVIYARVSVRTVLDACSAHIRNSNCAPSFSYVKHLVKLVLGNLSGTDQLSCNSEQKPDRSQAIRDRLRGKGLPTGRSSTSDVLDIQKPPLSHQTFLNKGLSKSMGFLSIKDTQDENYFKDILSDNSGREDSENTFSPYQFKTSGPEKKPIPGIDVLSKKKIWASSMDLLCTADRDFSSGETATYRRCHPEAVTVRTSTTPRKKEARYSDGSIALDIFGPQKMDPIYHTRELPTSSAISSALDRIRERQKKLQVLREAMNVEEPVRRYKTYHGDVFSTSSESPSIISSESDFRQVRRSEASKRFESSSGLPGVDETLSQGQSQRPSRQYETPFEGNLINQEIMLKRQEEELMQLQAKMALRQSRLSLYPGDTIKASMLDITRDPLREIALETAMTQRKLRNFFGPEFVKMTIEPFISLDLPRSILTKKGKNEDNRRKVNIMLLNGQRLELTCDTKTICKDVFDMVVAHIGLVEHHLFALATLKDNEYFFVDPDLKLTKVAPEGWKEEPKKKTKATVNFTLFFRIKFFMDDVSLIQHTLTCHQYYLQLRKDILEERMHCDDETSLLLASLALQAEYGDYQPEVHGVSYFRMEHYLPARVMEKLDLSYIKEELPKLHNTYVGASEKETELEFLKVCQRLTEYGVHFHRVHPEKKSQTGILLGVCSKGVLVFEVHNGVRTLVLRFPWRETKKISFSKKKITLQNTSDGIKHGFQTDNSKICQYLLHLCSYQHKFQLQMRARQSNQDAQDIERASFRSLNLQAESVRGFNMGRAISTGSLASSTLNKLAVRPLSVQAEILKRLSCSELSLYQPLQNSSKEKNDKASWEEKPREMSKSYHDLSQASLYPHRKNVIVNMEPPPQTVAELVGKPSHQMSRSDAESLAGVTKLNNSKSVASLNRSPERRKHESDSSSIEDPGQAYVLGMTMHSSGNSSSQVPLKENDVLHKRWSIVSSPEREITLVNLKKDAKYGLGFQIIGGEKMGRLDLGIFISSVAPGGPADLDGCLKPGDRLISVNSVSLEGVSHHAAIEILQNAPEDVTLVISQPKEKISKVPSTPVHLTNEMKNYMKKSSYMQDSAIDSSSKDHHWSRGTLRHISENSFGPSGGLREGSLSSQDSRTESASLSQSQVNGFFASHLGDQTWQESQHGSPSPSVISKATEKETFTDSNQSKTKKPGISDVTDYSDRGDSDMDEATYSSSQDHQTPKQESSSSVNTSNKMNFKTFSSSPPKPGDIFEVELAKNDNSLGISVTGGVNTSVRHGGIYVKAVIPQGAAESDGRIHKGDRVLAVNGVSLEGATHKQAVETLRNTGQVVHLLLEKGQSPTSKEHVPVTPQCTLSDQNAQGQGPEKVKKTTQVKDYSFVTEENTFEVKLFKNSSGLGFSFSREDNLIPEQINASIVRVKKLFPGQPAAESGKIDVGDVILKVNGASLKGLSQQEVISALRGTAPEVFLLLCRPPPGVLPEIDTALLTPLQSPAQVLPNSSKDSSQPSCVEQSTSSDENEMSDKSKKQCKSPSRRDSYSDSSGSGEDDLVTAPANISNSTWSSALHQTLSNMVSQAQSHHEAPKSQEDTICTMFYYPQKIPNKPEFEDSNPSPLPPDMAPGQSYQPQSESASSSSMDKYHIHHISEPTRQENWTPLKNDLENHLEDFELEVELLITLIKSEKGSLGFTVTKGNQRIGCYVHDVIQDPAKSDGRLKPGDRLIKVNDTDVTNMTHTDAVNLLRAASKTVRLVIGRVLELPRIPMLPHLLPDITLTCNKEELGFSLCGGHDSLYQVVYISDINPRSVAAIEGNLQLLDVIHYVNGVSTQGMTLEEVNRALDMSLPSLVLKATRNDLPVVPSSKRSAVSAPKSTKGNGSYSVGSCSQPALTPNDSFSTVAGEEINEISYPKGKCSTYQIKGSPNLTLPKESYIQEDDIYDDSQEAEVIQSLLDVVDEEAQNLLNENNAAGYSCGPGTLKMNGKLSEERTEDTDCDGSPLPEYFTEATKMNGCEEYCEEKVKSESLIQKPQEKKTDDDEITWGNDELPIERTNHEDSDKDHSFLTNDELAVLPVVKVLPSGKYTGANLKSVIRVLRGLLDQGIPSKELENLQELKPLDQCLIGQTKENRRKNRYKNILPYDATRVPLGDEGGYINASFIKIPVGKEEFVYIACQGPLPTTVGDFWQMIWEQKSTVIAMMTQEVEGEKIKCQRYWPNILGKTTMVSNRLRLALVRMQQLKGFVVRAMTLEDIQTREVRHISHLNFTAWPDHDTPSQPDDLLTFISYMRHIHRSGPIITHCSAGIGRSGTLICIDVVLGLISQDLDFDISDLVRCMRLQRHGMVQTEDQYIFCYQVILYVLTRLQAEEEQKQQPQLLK

[7] = target: Tyrosine-protein phosphatase non-receptor type 6 (Homo sapiens, UniProt P29350); test: Inhibition of SHP1 expressed in Escherichia coli assessed as inhibition of p-nitrophenyl phosphate hydrolysis at pH 7 by spectrophotometry
Tyrosine-protein phosphatase non-receptor type 6, sequence (P29350 whole entry): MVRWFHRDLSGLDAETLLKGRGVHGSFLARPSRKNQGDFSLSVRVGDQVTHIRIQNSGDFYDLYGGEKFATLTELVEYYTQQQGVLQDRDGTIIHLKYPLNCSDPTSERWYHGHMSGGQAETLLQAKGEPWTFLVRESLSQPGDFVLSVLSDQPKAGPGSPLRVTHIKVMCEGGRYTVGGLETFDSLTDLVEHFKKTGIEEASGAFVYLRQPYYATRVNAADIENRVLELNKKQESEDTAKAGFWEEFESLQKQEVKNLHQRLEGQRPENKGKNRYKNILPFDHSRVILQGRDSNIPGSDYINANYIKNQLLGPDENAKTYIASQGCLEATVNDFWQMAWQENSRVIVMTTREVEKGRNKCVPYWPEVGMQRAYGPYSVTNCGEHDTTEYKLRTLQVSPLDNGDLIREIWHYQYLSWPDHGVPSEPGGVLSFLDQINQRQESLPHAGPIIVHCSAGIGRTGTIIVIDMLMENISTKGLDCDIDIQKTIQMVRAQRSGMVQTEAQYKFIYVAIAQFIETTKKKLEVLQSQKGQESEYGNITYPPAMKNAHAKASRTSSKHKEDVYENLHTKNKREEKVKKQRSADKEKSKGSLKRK

Q: With Cn1c(-c2ccccc2)c(-c2cn(CCC(=O)Nc3ccc(-c4ccccc4)cc3)nn2)c2cc(C(=O)O)c(O)cc21 as the compound, how does the inhibition [1] read?
A: Its inhibition is “inactive”.

Q: What about the IC50 [2] of the same compound?
A: The IC50 was over 50 µM.

Q: And the Activity (Mus musculus [3])?
A: Its Activity is “Active”.

Q: What about the IC50 [4] of the same compound?
A: The IC50 was 30 µM.

Q: What about the Activity (Mus musculus [5]) of the same compound?
A: Its Activity is “Active”.

Q: And the IC50 [6]?
A: The IC50 was 20.3 µM.

Q: What about the IC50 [7] of the same compound?
A: Its IC50 is 15.7 µM.
